Assay [1] relates to HEK293. Description: Inhibition of LiCl-activated Wnt signaling in HEK293 cells at 0.5 uM by TOPFlash reporter gene assay. The assay is classed as cell-based. Particulars: Homo sapiens. In a few lines:
(§1)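 Stable HEK293T Super 8xTOPFlash reporter line (pGL4.83 backbone, puromycin-selected), stimulated with 25 mM LiCl to stabilize β-catenin. Treated with compound in DMSO or DMSO. Luciferase read in 96- or 24-well format. AMPK inhibitor compound C used at 5 μM where applied. At least three independent repeats.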
In general terms: A reporter such as luciferase makes a cellular process visible.

Assay [2] relates to HEK293. Description: Effect on FOP reporter expression in LiCl-induced HEK293T cells incubated for 24 hrs by luciferase reporter gene assay. It is filed as functional, cell-based. Particulars: Homo sapiens. In a few lines:
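HEK293T cells transiently transfected with Super 8x TOPFlash or 8x FOPFlash plus control Renilla reporter. Wnt signaling activated with LiCl or Wnt3A. Cells treated with DMSO or compound in DMSO. Luciferase activity read.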

Assay [3] concerns LS174T. Nature of the assay: Cytotoxicity against human LS174T cells assessed as reduction in cell viability by Vi-Cell XR cell viability analyzer-based assay. The assay is classed as functional. Summed up:
(§2)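 Colon cancer cells plated at 3.5×10^4 per well in 12-well plates. LS174T were in EMEM + 10% FBS; DLD-1 were in DMEM + 10% FBS. After 24 h, compound in DMSO added (DMSO control). Cell number and viability counted on a Vi-Cell XR analyzer. Triplicate wells.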

Assay [4] concerns DLD-1. Description: Cytotoxicity against human DLD1 cells assessed as reduction in cell viability by Vi-Cell XR cell viability analyzer-based assay. It is filed as functional. In a few lines: as §2
Assay [5] is filed under the species Homo sapiens. Description: Inhibition of Wnt in human DLD1 cells assessed as reduction in Axin2 expression at 1 to 3 uM by Western blot analysis. The assay is classed as cell-based. Summed up: (§3)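 Colorectal cancer cells (DLD-1, LS174T, SW620) treated with a compound dose series in DMSO. Lysates immunoblotted for Axin2, c-Myc and cyclin D1. At least three independent repeats.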
On the technique in general: In western blotting, separated proteins are transferred to a membrane and probed.

For assay [6], the species on record is Homo sapiens. Description: Inhibition of Wnt in human SW620 cells assessed as reduction in Axin2 expression at 1 uM by Western blot analysis. It is filed as cell-based. Summed up: as §3
The test system of assay [7] is LS174T. Nature of the assay: Inhibition of Wnt in human LS174T cells assessed as reduction in Axin2 expression at 1 uM by Western blot analysis. It is filed as cell-based. Summed up: as §3
Assay [8] is filed under the species Homo sapiens. Description: Inhibition of Wnt in human DLD1 cells assessed as reduction in c-Myc expression at 1 to 3 uM by Western blot analysis. The assay is classed as cell-based. In a few lines: as §3
The species entered for assay [9] is Homo sapiens. Description: Inhibition of Wnt in human SW620 cells assessed as reduction in c-Myc expression at 1 uM by Western blot analysis. It is filed as cell-based. In a few lines:
as §3

In assay [10] the test system is LS174T. Nature of the assay: Inhibition of Wnt in human LS174T cells assessed as reduction in c-Myc expression at 1 uM by Western blot analysis. The assay is classed as cell-based. In a few lines:
as §3

Assay [11] is filed under the species Homo sapiens. Nature of the assay: Inhibition of Wnt in human DLD1 cells assessed as reduction in cyclin-D1 expression at 1 to 3 uM by Western blot analysis. The assay is classed as cell-based. In a few lines: as §3
Assay [12] is filed under the species Homo sapiens. Description: Inhibition of Wnt in human SW620 cells assessed as reduction in cyclin-D1 expression at 1 uM by Western blot analysis. It is filed as cell-based. Summed up: as §3
In assay [13] the test system is LS174T. Nature of the assay: Inhibition of Wnt in human LS174T cells assessed as reduction in cyclin-D1 expression at 1 uM by Western blot analysis. It is filed as cell-based. Summed up: as §3
For assay [14], the target named is T1, AMP-activated protein kinase, AMPK (Homo sapiens) (UniProt P54646+O43741+P54619+Q9UGJ0+Q9Y478+Q13131+Q9UGI9). Description: Activation of AMPK in human LS174T cells assessed as increase in AMPK phosphorylation at T172 residue at 3 uM by Western blot analysis. The assay is classed as cell-based. In a few lines: (§4)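 Cells lysed in 50 mM HEPES, 100 mM NaCl, 2 mM EDTA, 1% glycerol, 50 mM NaF, 1 mM Na3VO4, 1% Triton X-100 with protease inhibitors. Western blot probed for total and phospho-AMPK and total and phospho-ACC, with actin loading control. Compounds given in DMSO. At least three independent repeats.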

For assay [15], the target named is T1, AMP-activated protein kinase, AMPK (Homo sapiens). Nature of the assay: Activation of AMPK in human LS174T cells assessed as […] phosphorylation at S79 residue at 3 uM by Western blot analysis. It is filed as cell-based. Summed up: as §4
Assay [16] concerns HEK293. Nature of the assay: Inhibition of LiCl-activated Wnt signaling in HEK293 cells at 3 uM in presence of AMPK inhibitor compound C by TOPFlash reporter gene assay. It is filed as cell-based. Particulars: Homo sapiens. In a few lines:
as §1

Assay [17] deals with DLD-1. Description: Induction of mitochondrial dysfunction in human DLD1 cells assessed as reduction in mitochondrial ATP production at 3 uM by Seahorse XF real-time assay. Particulars: Mitochondria. Summed up: (§5)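 About 3×10^4 cells seeded per well in XF96 plates. Next day medium switched to Seahorse XF medium with 25 mM glucose and 1 mM pyruvate. Compound given at 3 μM in DMSO; FCCP 1 μM as reference. Mitochondrial and glycolytic ATP production rates measured by XF Real-Time ATP Rate Assay.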

Assay [18] has as its system DLD-1. Nature of the assay: Induction of mitochondrial dysfunction in human DLD1 cells assessed as increase in glycolytic ATP production at 3 uM by Seahorse XF real-time assay. Particulars: Mitochondria. Summed up:
as §5

In assay [19] the test system is LS174T. Description: Induction of mitochondrial dysfunction in human LS174T cells assessed as reduction in mitochondrial ATP production at 3 uM by Seahorse XF real-time assay. Particulars: Mitochondria. Summed up:
as §5

Assay [20] relates to LS174T. Nature of the assay: Induction of mitochondrial dysfunction in human LS174T cells assessed as increase in glycolytic ATP production at 3 uM by Seahorse XF real-time assay. Particulars: Mitochondria. Summed up: as §5
The test system of assay [21] is DLD-1. Nature of the assay: Induction of mitochondrial membrane potential disruption in human DLD1 cells at 3 uM measured after 2 hrs by TMRM staining based fluorescence microscopic analysis. Particulars: Mitochondria. Summed up:
(§6)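 Cells grown one day in 24-well plates: DLD-1 in DMEM + 10% serum, LS174T in RPMI1640 + 5% serum. Treated 2 h with compound in DMSO or DMSO, then stained with 100 nM TMRM for 15 min. Rinsed once with PBS and imaged by fluorescence microscopy at 568 nm.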

In assay [22] the test system is LS174T. Description: Induction of mitochondrial membrane potential disruption in human LS174T cells at 3 uM measured after 2 hrs by TMRM staining based fluorescence microscopic analysis. Particulars: Mitochondria. Summed up: as §6
The test system of assay [23] is DLD-1. Description: Uncoupling of mitochondrial oxidative phosphorylation in human DLD1 cells at 3 uM in presence of oligomycin A by seahorse XFe96 analyser based assay. Particulars: Mitochondria. Summed up: (§7)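 DLD-1 cells, about 3×10^4 per XF96 well, in XF medium with 25 mM glucose and 1 mM pyruvate. Mito stress sequence: oligomycin A 1 μM, then test compound 3 μM in DMSO in place of FCCP (FCCP 1 μM as control), then rotenone/antimycin A 1 μM each. Oxygen consumption rate recorded.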

The test system of assay [24] is DLD-1. Description: Uncoupling of mitochondrial oxidative phosphorylation in human DLD1 cells assessed as increase in oxygen consumption rate at 3 uM in presence of oligomycin A by seahorse XFe96 analyser based assay. Particulars: Mitochondria. Summed up:
as §7

Assay [25] deals with LS174T. Description: Inhibition of LiCl-induced Wnt signaling in human LS174T cells assessed as reduction in beta-catenin accumulation. The assay is classed as cell-based.
Assay [26] deals with HEK293. Description: Inhibition of LiCl-activated Wnt signaling in HEK293 cells at […] by TOPFlash reporter gene assay. Particulars: Homo sapiens. It is filed as cell-based. Summed up: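 Stable HEK293T line carrying Super 8xTOPFlash subcloned into pGL4.83 (hRlucP/Puro), selected with puromycin; Wnt signaling activated with 25 mM LiCl, compound added in DMSO (DMSO control); luciferase reporter readout. At least three independent repeats.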

The subject of assay [27] is LS174T. Description: Inhibition of glucose metabolism in human LS174T cells assessed as reduction in ATP level at 10 mM by luminescence assay. The assay is classed as functional, cell-based.

This passage reports inhibition, Activity and IC50 results from ChEMBL document CHEMBL4321861, “An Underlying Mechanism of Dual Wnt Inhibition and AMPK Activation: Mitochondrial Uncouplers Masquerading as Wnt Inhibitors” (J Med Chem, 2019).

pIC50: −log10 of the molar value. The source made the active and inactive calls. No cut-off for these calls is given here.

As a reminder, the pIC50 is −log10 of the IC50, conventionally taken in molar units. Regarding `O=C(Nc1nnc(C(F)(F)F)s1)NC(CC(F)(F)F)(C(F)(F)F)C(F)(F)F`, in the assay on HEK293 [1], the inhibition entry was “inactive”. In addition, the outcome in the assay on HEK293 [2] was inactive. The pIC50 in the assay on LS174T [3] is 6.10; with DLD-1 [4], 6.02. Moreover, the inhibition result in the assay filed under Homo sapiens [5], in the assay filed under Homo sapiens [6], in the assay with LS174T [7], in the assay listed under Homo sapiens [8], in the assay listed under Homo sapiens [9] and in the assay on LS174T [10] was “Active” throughout. The inhibition entry in the assay filed under Homo sapiens [11], in the assay filed under Homo sapiens [12], in the assay with LS174T [13], with HEK293 [16] and with LS174T [25] was “Active” throughout. Besides, the outcome (in assay [14]; in [15]; in the assay on DLD-1 [17]; with DLD-1 [18]; in the assay on LS174T [19]; in the assay with LS174T [20]) was Active. Further, the result in the assay with DLD-1 [21], in the assay with LS174T [22], in the assay on DLD-1 [23] and with DLD-1 [24] was Active.
For the compound `OC[C@H]1OC(O)C[C@@H](O)[C@@H]1O` (some centres not stated), the inhibition entry in the assay on HEK293 [26] and in the assay with LS174T [27] was “Active” throughout.
